Data on 4 compounds can be found in ChEMBL document CHEMBL2380272, “Biological evaluation of bisbenzaldehydes against four Mycobacterium species” (Eur J Med Chem, 2013).

The test system of test [1] is Mycobacterium tuberculosis. Kind of test: Antimycobacterial activity against multidrug-resistant Mycobacterium tuberculosis LAM-1 clinical isolate assessed as growth inhibition after 6 days by BACTEC 460-TB method. In kind it is functional. As to conditions: LAM-1, 144 h. An outline of the steps:
(§1)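 BACTEC 460-TB radiometric assay measuring 14CO2 from 14C-palmitic acid. The MDR LAM-1 isolate was precultured to growth index 300, then inoculated into a fresh vial with compound dilutions made in 7H9 + 10% OADC. Final concentrations were 0.4–1.2 µM. GI was read daily. MIC90 and MIC99 came from comparison with untreated controls diluted 10- and 100-fold. A 0.1 µg/mL isoniazid culture served as the resistance control.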

Test [2] concerns Mycobacterium tuberculosis. In words: Antimycobacterial activity against multidrug-resistant Mycobacterium tuberculosis LAM-1 clinical isolate assessed as growth inhibition at 1 to 1.2 uM after 6 days by BACTEC 460-TB method relative to 10 to 100 times diluted untreated control. In kind it is functional. An outline of the steps:
as §1

In brackets after ≈: the same amount, converted by molar mass.

Usually MIC90 stands for an inhibitory concentration at the 90% level, which refers to growth in some studies and to a panel of isolates in others. With `O=Cc1ccc(OCCCCCCCCCCCCOc2ccc(C=O)cc2)cc1`, in test [1], the MIC90 turned out to be 0.4 µM (≈ 0.164 µg/mL). Also, the “growth inhibition (GI)” value in test [2] is on record as 99%.

On to `O=Cc1ccc(OCCCCCCCCCOc2ccc(C=O)cc2)cc1`, for which, in test [1], the MIC90 stood at 0.6 µM (≈ 0.221 µg/mL).

In the case of `O=Cc1ccc(OCCCCCCCCCCOc2ccc(C=O)cc2)cc1`, the MIC90 in test [1] worked out at 0.6 µM (≈ 0.229 µg/mL).

As for `O=Cc1ccc(OCCCCCCCCCCCOc2ccc(C=O)cc2)cc1`, the MIC90 in test [1] worked out at 0.6 µM (≈ 0.238 µg/mL). Moreover, the “growth inhibition (GI)” value in test [2] is 99%.
